Converted amounts (≈) assume the structure as drawn.
How the values were obtained:
[1] = tested on: M. tuberculosis; conditions: previous study; cited from earlier work
[2] = Interconversion; assay type: physicochemical; conditions: for Relative stability among diastereomers/epimers: hemiaminal equilibrium
[3] = biological target: Mycobacterial ClpC1 FL (full-length protein) (Mycobacterium tuberculosis, UniProt P9WPC9); assay: Binding affinity to full-length ClpC1 by surface plasmon resonance; conditions: SPR, KD = kd/ka, 1:1 Langmuir model
Chain of Mycobacterial ClpC1 FL (full-length protein) (P9WPC9 whole entry, the tested form may be a part): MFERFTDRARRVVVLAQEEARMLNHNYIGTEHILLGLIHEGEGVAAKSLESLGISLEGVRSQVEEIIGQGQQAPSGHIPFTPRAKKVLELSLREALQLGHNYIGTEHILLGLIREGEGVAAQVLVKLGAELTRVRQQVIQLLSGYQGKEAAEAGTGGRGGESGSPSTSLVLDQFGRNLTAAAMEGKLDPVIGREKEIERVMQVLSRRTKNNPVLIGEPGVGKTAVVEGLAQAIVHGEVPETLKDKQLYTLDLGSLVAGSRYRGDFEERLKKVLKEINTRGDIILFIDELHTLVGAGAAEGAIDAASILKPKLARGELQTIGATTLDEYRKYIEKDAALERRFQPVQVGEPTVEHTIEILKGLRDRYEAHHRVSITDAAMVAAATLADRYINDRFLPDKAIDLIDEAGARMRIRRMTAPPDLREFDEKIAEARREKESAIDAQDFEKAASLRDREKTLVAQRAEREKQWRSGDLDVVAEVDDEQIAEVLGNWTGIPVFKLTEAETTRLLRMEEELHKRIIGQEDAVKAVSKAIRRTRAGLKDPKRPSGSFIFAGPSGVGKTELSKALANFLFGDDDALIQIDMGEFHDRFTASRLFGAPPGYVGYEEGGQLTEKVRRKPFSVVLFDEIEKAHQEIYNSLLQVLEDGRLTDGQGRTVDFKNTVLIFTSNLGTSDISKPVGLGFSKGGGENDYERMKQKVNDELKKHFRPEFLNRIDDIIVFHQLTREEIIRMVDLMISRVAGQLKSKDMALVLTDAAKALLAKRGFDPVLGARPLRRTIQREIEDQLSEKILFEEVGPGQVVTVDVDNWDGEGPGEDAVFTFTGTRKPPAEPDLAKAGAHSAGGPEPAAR
Procedure, shortened: (§1)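 Association (ka) and dissociation (kd) rate constants came from a global fit of double-referenced SPR data to a 1:1 Langmuir model, and KD was calculated as kd/ka. The same procedure was used for the mycobacterial ClpC1 N-terminal domain and for the full-length protein.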

[4] = biological target: Mycobacterial ClpC1-NTD (caseinolytic protein C1 N-terminal domain) (Mycobacterium tuberculosis, UniProt P9WPC9); assay: Binding affinity to ClpC1-NTD by surface plasmon resonance; conditions: SPR, KD = kd/ka, 1:1 Langmuir model
Chain of Mycobacterial ClpC1-NTD (caseinolytic protein C1 N-terminal domain) (P9WPC9 2-144): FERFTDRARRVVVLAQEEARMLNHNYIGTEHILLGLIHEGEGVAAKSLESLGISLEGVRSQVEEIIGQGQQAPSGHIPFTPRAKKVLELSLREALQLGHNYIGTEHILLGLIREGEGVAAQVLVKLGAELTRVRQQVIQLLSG
Procedure, shortened: as §1

[5] = tested on: M. tuberculosis; assay: MIC against M. tuberculosis, microplate Alamar Blue assay; assay type: cell-based; conditions: Mycobacterium tuberculosis, read-out: MIC value (anti-Mtb)

C/C=C/C[C@@H]1NC(=O)[C@H](CC(C)C)N2C(=O)[C@H](C[C@H](C)[C@H]2O)N(C)C(=O)[C@H](C)NC(=O)[C@H](Cc2ccc(O)c([N+](=O)[O-])c2)NC(=O)[C@H](CC(C)C)N(C)C(=O)[C@H](Cc2cn(C(C)(C)[C@H]3CO3)c3ccccc23)NC1=O [rufomycin 4]
MIC value (anti-Mtb) [1]: ~ 0.020 μM

C/C=C/C[C@@H]1NC(=O)[C@H](CC(C)C)N2C(=O)[C@H](C[C@@H](C)[C@H]2O)N(C)C(=O)[C@H](C)NC(=O)[C@H](Cc2ccc(O)c([N+](=O)[O-])c2)NC(=O)[C@H](CC(C)C)N(C)C(=O)[C@H](Cc2cn(C(C)(C)[C@H]3CO3)c3ccccc23)NC1=O [rufomycin 6]
Relative stability among diastereomers/epimers [2]: more stable epimer
Conversion to rufomycin 7 ([2]; slow conversion under aqueous conditions): ~ 5%

C/C=C/C[C@@H]1NC(=O)[C@H](CC(C)C)N2C(=O)[C@H](C[C@@H](C)[C@@H]2O)N(C)C(=O)[C@H](C)NC(=O)[C@H](Cc2ccc(O)c([N+](=O)[O-])c2)NC(=O)[C@H](CC(C)C)N(C)C(=O)[C@H](Cc2cn(C(C)(C)[C@H]3CO3)c3ccccc23)NC1=O [rufomycin 7]
Relative stability among diastereomers/epimers [2]: most unstable diastereomer
Epimerization to rufomycin 6 ([2]; quickly, during concentration): ~ 50%

CC=CCC1NC(=O)C(CC(C)C)N2C(=O)C(CC(C)C2OCCCC)N(C)C(=O)C(C)NC(=O)C(Cc2ccc(O)c([N+](=O)[O-])c2)NC(=O)C(CC(C)C)N(C)C(=O)C(Cc2cn(C(C)(C)C(O)CCl)c3ccccc23)NC1=O (stereo not drawn) [rufomycinSS 1]
Kd [3]: 724 nM
Kd [4]: 602 nM

CC=CCC1NC(=O)C(CC(C)C)N2C(=O)C(CC(C)C2OCCCC)N(C)C(=O)C(C)NC(=O)C(Cc2ccc(O)c([N+](=O)[O-])c2)NC(=O)C(CC(C)C)N(C)C(=O)C(Cc2cn(C(C)(C)C(O)CCl)c3ccccc23)NC1=O (stereo not drawn) [rufomycinSS 2]
Kd [3]: 29 nM
Kd [4]: 27 nM

C/C=C/C[C@@H]1NC(=O)[C@H](CC(C)C)N2C(=O)[C@H](C[C@@H](C)[C@H]2OCCCC)N(C)C(=O)[C@H](C)NC(=O)[C@H](Cc2ccc(O)c([N+](=O)[O-])c2)NC(=O)[C@H](CC(C)C)N(C)C(=O)[C@H](Cc2cn(C(C)(C)C(O)CCl)c3ccccc23)NC1=O (stereo partly drawn) [rufomycinSS 3]
Kd [3]: 171 nM
MIC [5]: 4.3 µM (≈ 4.88 µg/mL)
Kd [4]: 211 nM

— PMC8865217 (Journal of natural products, 2021)
